This excerpt belongs to a sample that is enriched for hits.
Lmaj promast: Leishmania major promastigote growth inhibition | inhibition, % at 10 µM | Leishmania major promastigotes, resazurin fluorescence viability | hit rate 9% among 200,000 | AID 1063;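 also: promastigotes grown with compound for 44 hours at 28 °C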
Diaphorase inh: counter-screen for diaphorase-based assays: diaphorase inhibitors and chemical oxidizers | diaphorase resazurin-to-resorufin fluorescence, NADH, 16 min; bacterial (C. kluyveri) enzyme, not human | inhibition, % at 20 µM | hit rate 0.69% among 190,000 | AID 1217;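 active = primary screen inhibition at 20 µM above a set limit, cut at about 50% in these data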
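material = Clostridium kluyveri diaphorase enzyme | amount = 0.14 U/mL diaphorase, enzyme working solution | schedule = incubation 16 min, room temperature | detection = fluorescence of resorufin formed from resazurin, Ex 544/Em 590 nm | benchmarks = positive control minus NADH, DMSO neutral control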
G6PDH CS: counter-screen for G6PDH assay hits: L. mesenteroides G6PDH inhibition. Purified L. mesenteroides G6PDH, diaphorase/resazurin coupled fluorescence, 45 min. inhibition, % at 5 µM. hit rate 0.12% among 200,000. AID 1020
DTT redox prof: compounds producing H2O2 with reducing agent – biochemical, NIH compound library profiling, artefact control for MLSCN library redox annotation, primary screen. hit rate 0.03% among 200,000. AID 878. activation, % at 10 µM. DTT-dependent redox cycling H2O2, phenol red/HRP absorbance; 100% = 100 µM peroxide control, 0% = buffer;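 active = activation of at least 50% relative to the plate's high and low controls in the primary single-dose screen; inactive = activation below 50%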;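 also: compound incubated with DTT at 0.8 mM final as the reducing agent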
Diaphorase act: counter-screen for diaphorase-based assays: diaphorase activators and chemical reducers; Diaphorase/resazurin coupled assay, resorufin fluorescence, 16 min; stronger effect = higher value; 1 = vehicle wells, 0 = NADH-free wells; activation factor at 20 µM; hit rate 0.005% among 190,000; AID 1229;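 active = diaphorase activity raised at least twofold by the compound at 20 µM; inactive = activation factor below 2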
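Material: bacterial diaphorase enzyme (C. kluyveri); amount: enzyme 0.07 U/mL final; reagent: NADH substrate 0.114 mM plus resazurin dye 0.1 mM, final; doses: single compound dose of 20 µM, 1% DMSO final; timing: 16 min enzyme reaction, ambient temperature; measured by: fluorescence of resorufin, 544 nm excitation, 590 nm emission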
PfG6PD inh: PfG6PD (Plasmodium falciparum) enzyme inhibition; inhibition, % at 20 µM; AID 504690; PfGluPho enzyme, NADPH resazurin-diaphorase fluorescence; hit rate 0.78% among 350,000;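 active = inhibition reaching at least a set limit at 20 µM in the primary screen, cut at about 59% in these data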
A number is an active result; – = inactive; · = no result given. Rule as the data show it, unless noted: active = inhibition above about 50%; inactive = the rest.

SMILES	Lmaj promast	Diaphorase inh	G6PDH CS	DTT redox prof	Diaphorase act	PfG6PD inh
CN(C)c1ccc(/C=C2\CCC/C(=C\c3ccccc3)C2=O)cc1	–	–	–	–	–	–
CCOC(=O)c1cc(-c2ccccc2)sc1NC(=O)CN1C(=O)NC(CC)(c2ccc(F)cc2)C1=O (stereo not given)	–	–	–	–	–	–
OCCNCCCCOc1ccc(F)cc1	63	–	–	–	–	–
COC(=O)/C=C/CC(C)OS(N)(=O)=O (stereo not given)	·	·	·	·	·	–
Cc1ccc(C)c(S(=O)(=O)N2CCN(C(C(=O)Nc3ccc(F)cc3)c3ccccc3)CC2)c1 (stereo not given)	55.8	–	–	–	–	–
COc1ccc2cc3cc(C(=O)Nc4cc(OC)c(OC)c(OC)c4)oc3nc2c1	–	–	–	–	–	–
Cc1ccc(NC(=O)CSc2nc3ccc(Nc4nc(N5CCOCC5)nc(N5CCOCC5)n4)cc3s2)cc1	·	·	·	·	·	–
Cc1ccc(CN2CCC(N3CC(C)OC(C)C3)CC2)cc1 (stereo not given)	·	·	·	·	·	–
O=C(CN1CCN(Cc2ccc(F)cc2Cl)C1=O)NCCc1ccccc1	–	–	–	–	–	–
Clc1ccc(C(c2nnnn2C2CCCC2)N2CCN(c3nc4ccccc4s3)CC2)cc1 (stereo not given)	97	·	·	–	·	–
CC(Cl)C(=O)c1ccc2c(c1)CCN2C(=O)C1CC1 (stereo not given)	96	62	–	–	–	–
O=c1c2oc3ccccc3c2[nH]c(=S)n1-c1ccc(F)cc1	–	59.0	–	–	–	–
CCC1(CC)NC(=O)N(CC(=O)NC(=O)NCc2ccccc2)C1=O	·	·	·	·	·	–
CCCCC(=O)NC(c1ccc([N+](=O)[O-])cc1)c1c(O)ccc2ccccc12 (stereo not given)	100	–	–	–	–	–
O=C1C[C@@H]2c3c(cccc3CN1Cc1ccc(F)cc1)C[C@@H](O)[C@H]2O	·	·	·	·	·	–
COc1cccc(CNC(=O)C2CCN(S(=O)(=O)c3ccc4c(c3)CC(C)N4C(C)=O)CC2)c1 (stereo not given)	·	·	·	·	·	–
CCCCSc1cnn(-c2ccccc2)c(=O)c1SCCCC	78.7	–	–	–	–	–
Cc1ccc(NC(=S)N2CCSC2c2cccs2)cc1 (stereo not given)	–	–	–	–	–	–
CC(C)Oc1ccc(CNC2CCOC(C)(C)C2)cc1 (stereo not given)	86.3	–	–	–	–	–
C=CCN(CC=C)C(=O)c1cc(Cl)ccc1[N+](=O)[O-]	51	–	–	–	–	–
CC(OC(=O)c1ccc(-c2ccc([N+](=O)[O-])cc2)o1)C(=O)NC(N)=O (stereo not given)	·	·	·	·	·	–
Cc1cc(C)c(C#N)c(Oc2ccc(O)cc2)n1	–	–	–	–	–	–
CCOC(=O)c1sc(N2N=C(C)C(N=Nc3cccc(C)c3)C2=O)nc1C (stereo not given)	·	·	·	·	·	–
Cc1cc(=O)oc2cc(NC(=O)C(CCCN=C(N)N)NC(=O)OCc3ccccc3)ccc12 (stereo not given)	·	·	·	·	·	–
O=C(CSc1nnc(-c2ccc(O)cc2)n1Cc1ccco1)c1cccs1	–	–	–	–	–	–
SMILES	Lmaj promast	Diaphorase inh	G6PDH CS	DTT redox prof	Diaphorase act	PfG6PD inh
CN1CCN(C2Cc3cc(F)ccc3Sc3ccc(Cl)cc32)CC1 (stereo not given)	·	·	·	·	·	–
COC(=O)c1ccccc1NC(=S)N1CCC(N2CCCCC2)CC1	73.3	–	–	–	–	–
C=CCOC(=O)C1=C[C@@H](c2csc3ccccc23)[C@H](CCCO)[C@@H](OCC)O1	·	·	·	·	·	–
O=C1c2ccccc2C2(c3ccc(F)cc3)NCCN12 (stereo not given)	57.6	–	–	–	–	–
O=C(NCc1ccncc1)c1ccc(S(=O)(=O)Nc2ccccc2)cc1	·	·	·	·	·	–
COc1cc2ccc(NC(C)=O)cc2cc1OC	·	·	·	·	·	–
CCc1ccc(NC(=S)NC2CC3CCCC(C2)N3Cc2cccs2)cc1 (stereo not given)	91	–	–	–	–	–
CCC(C)(C)NC(=S)Nc1ccc(-c2nc3ccc(C)cc3s2)cc1	75	–	–	–	–	–
O=C(NCc1ccccc1)C1=C[C@H](c2ccccc2)C[C@H](OCc2ccc(CO)cc2)O1	·	·	·	·	·	–
Cc1cccc2[nH]c3c(N4CCC5(CC4)OCCO5)ncnc3c12	–	–	–	–	–	–
CCN(CC)CCOC(=O)C1(c2ccccc2)CCOCC1	73	–	–	–	–	–
CCCc1cc(-c2nc(N)ncc2-c2ccc3c(c2)OCCCO3)c(O)cc1OC	–	–	–	–	–	71
CCOC(=O)Cc1csc(NC(=O)c2cc(C)c(C)s2)n1	·	·	·	·	·	–
COc1cc(CNc2ccc(NC(C)=O)cc2)ccc1OCc1ccccc1C	73	–	–	–	–	–
CCOC(=O)C1CCN(C2CCN(Cc3nc(-c4ccccc4)no3)CC2)CC1	79.8	–	–	–	–	–
COc1ccccc1NC(=S)N1CCN(Cc2ccccc2)CC1	82.6	–	–	–	–	–
COc1cc(CC(=O)O)ccc1OCc1ccccc1	·	·	·	·	·	–
CC(=O)c1ccccc1C(=O)N1CCCC(N2CCN(Cc3ccc4c(c3)OCO4)CC2)C1 (stereo not given)	·	·	·	·	·	–
CC1Cc2cc(S(=O)(=O)N3CCN(c4ccccc4F)CC3)ccc2N1C(=O)C1CC1 (stereo not given)	·	·	·	·	·	–
CCCCN(C)Cc1c(O)ccc2c(-c3ccccc3)cc(=O)oc12	64.9	–	–	–	–	–
COc1ccccc1NC(=O)c1ccc(NC(=O)COC(=O)C2(C)CC2(Cl)Cl)cc1 (stereo not given)	–	–	–	–	–	–
COc1ccc(-n2c(-c3ccc(F)cc3)cnc2SCC(=O)NCc2ccco2)cc1	100	–	–	–	–	–
Cc1ccc(/C(O)=C2\C(=O)C(=O)N(CC(C)O)C2c2ccc(N(C)C)cc2)cc1 (stereo not given)	–	–	–	–	–	–
COc1ccccc1/C=C1\SC(=S)N(CCC(=O)NC2=NCCS2)C1=O	52	–	–	–	–	–
CC(C)c1ccc(NC(=O)Cn2cccc2C2=NC(c3ccccc3)CO2)cc1 (stereo not given)	86.8	–	–	–	–	–
SMILES	Lmaj promast	Diaphorase inh	G6PDH CS	DTT redox prof	Diaphorase act	PfG6PD inh
COc1ccc(Cc2nc3ccccc3n2CC(=O)N/N=C/c2ccccc2)cc1OC	–	–	–	–	–	–
Cc1cc(Br)c(Cl)cc1NC(=O)CN1C(=O)C2C3CC(c4ccccc4)C(C3)C2C1=O (stereo not given)	84	–	–	–	–	–
O=[N+]([O-])c1ccc(NC2CCCC2)cc1	–	–	–	–	–	–
O=C(NC1CCCC1)c1ccc2c(c1)N(Cc1ccccc1)CCS2	·	·	·	·	·	–
COc1cc(/C=C2\SC(N3CCc4ccccc4C3)=NC2=O)cc(OC)c1OC	54.2	–	–	–	–	–
O=c1cc(-c2ccccc2)oc2ccc(O)cc12	·	·	·	·	·	–

High-throughput results deposited in PubChem by several laboratories.
